Source: ChEMBL document CHEMBL1212825, “Synthesis and structure-activity relationships of N-(2-oxo-3-oxetanyl)amides as N-acylethanolamine-hydrolyzing acid amidase inhibitors” (J Med Chem, 2010)
Activity calls are given as the source filed them. The rule behind the calls is not given here.

T1: N-acylethanolamine-hydrolyzing acid amidase (Rattus norvegicus, UniProt Q5KTC7)
T1 sequence (Q5KTC7 whole entry): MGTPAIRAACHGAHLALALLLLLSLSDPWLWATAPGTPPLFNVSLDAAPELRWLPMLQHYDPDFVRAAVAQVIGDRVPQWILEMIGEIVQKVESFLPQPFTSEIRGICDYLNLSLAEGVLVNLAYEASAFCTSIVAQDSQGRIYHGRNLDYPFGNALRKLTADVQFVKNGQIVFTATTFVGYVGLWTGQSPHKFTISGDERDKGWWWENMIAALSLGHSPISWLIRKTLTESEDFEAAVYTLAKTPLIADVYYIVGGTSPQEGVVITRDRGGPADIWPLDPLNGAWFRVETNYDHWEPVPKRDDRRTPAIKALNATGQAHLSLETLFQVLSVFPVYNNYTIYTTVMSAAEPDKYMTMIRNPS

T2: N-acylethanolamine-hydrolyzing acid amidase (Rattus norvegicus) (UniProt Q5KTC7)
T2 sequence (whole entry): T1 sequence (Q5KTC7 whole entry)

B1: N-acylethanolamine-hydrolyzing acid amidase (Rattus norvegicus), Q5KTC7 (protein)
chain: T1 sequence (Q5KTC7 whole entry)

The molecules below were run on O=C(N[C@H]1COC1=O)c1ccc(-c2ccccc2)cc1 (assay: not given). Settings: Rattus norvegicus; HEK293; 100 nM.

B1 was tested, and the Km was 129 µM.

These molecules were tested on O=C(N[C@H]1COC1=O)c1ccc(-c2ccccc2)cc1 (assay: not given). Settings: Rattus norvegicus; HEK293; 200 nM.

Work on B1 yielded a Km of 156 µM.

The molecules below were run on Mus musculus (assay: Antiinflammatory activity in polyethylene sponges implanted mouse assessed as inhibition of carrageenan-induced reduction of palmitoylethanolamine level compound administered into sponges). Settings: not given.
Type: functional, organism-based
Method in brief: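 Mice received subcutaneous polyethylene sponges (1 cm3, 2 per mouse) under dorsal skin. Each sponge was instilled with carrageenan 1.0% in 90 μL sterile saline plus drug or vehicle (DMSO, 10 μL/sponge), with drugs given over a range of doses. PEA measured by LC/MS.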

For O=C(CCc1ccccc1)N[C@H]1COC1=O, the Activity was “Dose-dependent effect”.
With O=C(N[C@H]1COC1=O)c1ccc(-c2ccccc2)cc1 the Activity was “Dose-dependent effect”.

Each molecule was assayed against T1, N-acylethanolamine-hydrolyzing acid amidase (assay: Inhibition of rat recombinant NAAA expressed in HEK293 cells after 30 mins). Settings: not given.
Type: cell-based
Method in brief: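 Rat NAAA (full-length coding sequence cloned from rat brain cDNA, Flag-tagged) stably expressed in HEK293 cells, selected with G418 0.3 mg/mL. Enzyme taken as 105,000 g supernatant after freeze-thaw of the 12,000 g pellet. Incubated at 37 °C for 30 min in 50 mM sodium hydrogen phosphate pH 5.0 with 0.1% Triton X-100, 3 mM DTT and 50 μM heptadecenoylethanolamide substrate. IC50 reported.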

Point of comparison: O=C(CCc1ccccc1)N[C@@H]1COC1=O, IC50 6 µM. Against it:
- C[C@H]1OC(=O)[C@H]1NC(=O)CCc1ccccc1 — higher, > 100 µM
- O=C(N[C@H]1COC1=O)c1ccc(C(=O)Oc2ccccc2)cc1 — 20-fold lower, 0.3 µM
- O=C(N[C@H]1CCOC1=O)c1ccc2ccccc2c1 — higher, > 100 µM
- O=C(CCc1ccccc1)N[C@H]1CCOC1=O — higher, > 100 µM
- O=C(Cc1ccccc1)N[C@H]1COC1=O — 3.2-fold lower, 1.85 µM
- O=C(N[C@@H]1COC1=O)c1ccc2ccccc2c1 — 1.9-fold lower, 3.2 µM
- O=C(N[C@H]1COC1=O)c1cccc2ccccc12 — 8.3-fold higher, 50 µM
- COc1ccc2cc(C(=O)N[C@H]3COC3=O)ccc2c1 — 15-fold lower, 0.4 µM
- O=C(CCCCCCc1ccccc1)N[C@H]1COC1=O — 4-fold lower, 1.5 µM
- O=C(CCc1ccccc1)N[C@@H](CO)C(=O)O — higher, > 100 µM
- O=C(N[C@H]1COC1=O)c1cccc(-c2ccccc2)c1 — within 1.5-fold, 4.4 µM
- O=C1OCC1CCCCc1ccccc1 (racemic) — 1.8-fold higher, 11 µM
- CCOC(=O)c1ccc2cc(C(=O)N[C@H]3COC3=O)ccc2c1 — 20-fold lower, 0.3 µM
- O=C(CCc1ccccc1)NC1CCC1 — higher, > 100 µM
- CCCCCCC(=O)N[C@H]1COC1=O — 13-fold lower, 0.46 µM
- O=C(N[C@H]1COC1=O)c1ccccc1 — 3.5-fold lower, 1.7 µM
- C[C@@H]1OC(=O)[C@@H]1NC(=O)CCc1ccccc1 — 1.9-fold lower, 3.2 µM
- O=C(N[C@H]1COC1=O)OCc1ccccc1 — 2-fold lower, 2.96 µM
- CCc1ccc(C(=O)N[C@H]2COC2=O)cc1 — 59-fold lower, 0.102 µM
- O=C(N[C@H]1COC1=O)c1ccc2ccccc2c1 — 38-fold lower, 0.16 µM
- O=C(N[C@H]1COC1=O)c1ccc(OCc2ccccc2)cc1 — 67-fold lower, 0.09 µM

Substrate: O=C(N[C@H]1COC1=O)c1ccc(-c2ccccc2)cc1
Assay: not given
Settings: Rattus norvegicus; HEK293; 200 nM
Remark: another data set of the same source

For B1, the Vmax was 6.2 nmol/min.

The molecules below were run on Mus musculus (assay: Antiinflammatory activity in polyethylene sponges implanted mouse assessed as reduction of carrageenan-induced leukocyte infiltration compound administered into sponges). Settings: not given.
Type: functional, organism-based

With O=C(CCc1ccccc1)N[C@H]1COC1=O the Activity was “Active”.
O=C(N[C@H]1COC1=O)c1ccc(-c2ccccc2)cc1 was tested, and the Activity was “Active”.

The molecules below were run against T2, N-acylethanolamine-hydrolyzing acid amidase (Rattus norvegicus) (assay: Inhibition of rat recombinant NAAA expressed in HEK293 cells assessed as recovered initial enzyme activity at 10 uM after 12 hrs of dialysis; values are per cent of control). Settings: not given.

O=C(CCc1ccccc1)N[C@H]1COC1=O gave a residual activity of 44%.

Substrate: O=C(N[C@H]1COC1=O)c1ccc(-c2ccccc2)cc1
Assay: not given
Settings: Rattus norvegicus; HEK293; 100 nM
Remark: another data set of the same source

B1 gave a Vmax of 10.8 nmol/min.
